# “And” between values parts separate entries of the source, which are not always exact repeats. Equal values may be shown once.
# Columns and labels:
# [1] = tested on: unilaterally lesioned rats; test: L-dopa dependent abnormal involuntary movements; format: in vivo, rat; conditions: for Normalized total AIMs score, percent relative to vehicle control: 10 mg/kg
# [2] = target: human D2 dopamine receptor; conditions: read-out: Ki at dopamine D2 receptors; ref Grundt et al., 2005; cited from earlier work
# [3] = tested on: human D3 dopamine receptor; conditions: binding; ref Grundt et al., 2005; cited from earlier work
# [4] = tested on: unilaterally lesioned rats; test: Cylinder test of forelimb usage; format: in vivo, rat; conditions: PG01042 10 mg/kg with L-dopa/benserazide 8 mg/kg each
# Outline: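 Unilaterally lesioned rats received saline, L-dopa plus benserazide (8 mg/kg each), or these with the test compound (10 mg/kg). In the cylinder, an observer scored which forelimb first touched the Plexiglas wall (left, right or both) during rearing. The right forelimb was contralateral to the lesion. Scoring began 12 min (5 min) and 20 min (until >13 touches/rat) post injection. Read-out was percent usage, n = 7.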
# D3 dopamine receptor = conditions: transfected CHO cells; maximum 10^-5 M; ref Grundt et al., 2005; cited from earlier work
# D3 dopamine receptors = D3 dopamine receptors (Homo sapiens, UniProt P35462); format: cell-based; conditions: transfected HEK cells; test ligand 10 nM; relative to quinpirole
# Chain of D3 dopamine receptors (P35462 whole entry): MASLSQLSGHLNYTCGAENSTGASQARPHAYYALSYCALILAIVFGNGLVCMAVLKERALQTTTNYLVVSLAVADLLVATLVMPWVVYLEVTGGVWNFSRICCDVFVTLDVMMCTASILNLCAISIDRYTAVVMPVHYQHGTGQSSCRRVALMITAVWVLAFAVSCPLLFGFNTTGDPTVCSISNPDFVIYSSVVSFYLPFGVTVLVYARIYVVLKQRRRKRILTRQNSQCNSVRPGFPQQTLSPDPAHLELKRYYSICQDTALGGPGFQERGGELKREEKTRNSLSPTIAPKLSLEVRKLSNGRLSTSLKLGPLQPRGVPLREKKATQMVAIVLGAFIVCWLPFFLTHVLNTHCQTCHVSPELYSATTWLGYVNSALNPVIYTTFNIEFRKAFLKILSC
# [5] = tested on: unilaterally lesioned rats; test: Rotarod test of motor performance and coordination; format: in vivo, rat; conditions: 10 mg/kg i.p.; 30 and 60 minutes post drug administration; p ≥ 0.10
# [6] = tested on: unilaterally lesioned rats; test: Apomorphine-dependent AIMs in unilaterally lesioned rats; format: in vivo, rat
# Outline: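 Unilaterally lesioned rats received the test compound (10 mg/kg i.p.) or vehicle, immediately followed by apomorphine 0.05 mg/kg s.c. Total AIMs scores were summed over time and expressed as percent of vehicle control, as mean ± S.E.M., n = 12. Periods analysed: 0–60, 0–40 and 50–60 min.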
# D2 dopamine receptor = conditions: transfected CHO cells; maximum 10^-5 M; ref Grundt et al., 2005; cited from earlier work
# rat = conditions: ref ScienceLab.com; cited from earlier work
# [7] = 10 mg/kg i.p., 0 min pretreatment, L-dopa/benserazide 8 mg/kg each, n = 12
smiles,measurement,setting,value
"Cl.O=C1CC2(CCCC2)CC(=O)N1CCCCN1CCN(c2ncccn2)CC1 [buspirone, N-[4-[4-(2-pyrimidinyl)-1-piperazinyl]butyl]-8-azaspiro[4.5]decane-7,9-dione hydrochloride, reference compound]",%Reduction of total AIMs values,"[1]; buspirone 1 mg/kg i.p. with L-dopa 8 mg/kg and benserazide 8 mg/kg, n = 12",34.8 ± 6.2%
same,Effect on total AIM scores versus vehicle control,"[1]; buspirone 4 mg/kg 30 minutes prior to L-dopa 8 mg/kg i.p., p < 0.001, n = 10",significant reduction
"O=C(NCCCCN1CCN(c2cccc(Cl)c2Cl)CC1)c1ccc(-c2cccnc2)cc1 [PG01042, N-(4-(4-(2,3-dichlorophenyl)piperazin-1-yl)butyl)-4-(pyridin-3-yl)benzamide]",Ki,[2],18.2 nM
same,D3 selectivity compared to the D2 dopamine receptor subtype,[3],39 fold and > 39 fold
same,Mean reduction in the total AIMs score,"[1]; 1 mg/kg i.p., 0 min pretreatment, L-dopa/benserazide 8 mg/kg each, n = 12",8.4 ± 7.3%
same,Mean reduction in the total AIMs score,"[1]; 3 mg/kg i.p., 0 min pretreatment, L-dopa/benserazide 8 mg/kg each, n = 12, dose response experiment",25.2 ± 4.4%
same,Percent reduction of axial twisting AIM score,[1]; [7],78.5 ± 4.6%
same,Percent reduction of forelimb movement AIM score,[1]; [7],56% and 56.0 ± 3.1%
same,Percent reduction of locomotion AIM score,[1]; [7],80.4 ± 9.5%
same,Percent reduction of orolingual AIM score,[1]; [7],76.5 ± 10.8%
same,Precipitation of AIMs by test drug alone,"[1]; 10 mg/kg i.p., during the 60 min pretreatment period before L-dopa",did not precipitate any AIMs
same,"Normalized total AIMs score, percent relative to vehicle control",[1]; 0 minutes pretreatment before L-dopa/benserazide 8 mg/kg,29.4 ± 6.1%
same,"Normalized total AIMs score, percent relative to vehicle control",[1]; 60 minutes pretreatment before L-dopa/benserazide 8 mg/kg,68.0 ± 8.6%
same,Effect on total AIM scores versus vehicle control,"[1]; PG01042 3 mg/kg simultaneously with L-dopa 8 mg/kg i.p., F(1,22) = 14.4, n = 12",significantly attenuate
same,"IC50 for attenuation of total AIMs score, linear regression analysis","[1]; i.p., 0 min pretreatment, doses 0 to 10 mg/kg, L-dopa/benserazide 8 mg/kg each",6.6 mg/kg
same,"IC50 for attenuation of total AIMs score, one site fit","[1]; i.p., 0 min pretreatment, curve constrained to 0 and 100%, r^2 = 0.98",5.6 mg/kg
same,Use of right (compromised) forelimb,"[4]; 12 minutes post injection, n = 7",70.1 ± 2.3%
same,Use of right paw,[4]; 20 minutes post injection,85.0 ± 4.6%
same,"Intrinsic activity at D3 receptors, mitogenic assay",D3 dopamine receptor,partial agonist
same,"Intrinsic activity at D3 receptors, adenylyl cyclase inhibition",D3 dopamine receptors,agonist
same,Latency to fall on rotarod versus vehicle control,[5],no statistical significant difference
same,"Percent reduction in the total AIMs score, apomorphine-dependent","[6]; 10 mg/kg i.p. simultaneously with apomorphine 0.05 mg/kg s.c., 0 to 60 minutes, n = 12",14.5 ± 3.0%
same,"Percent attenuation of the AIMs minus locomotor scores, apomorphine-dependent","[6]; PG01042 simultaneously with apomorphine 0.05 mg/kg s.c., whole time period",approximately 15%
same,"Intrinsic activity at D2 receptors, mitogenic assay",D2 dopamine receptor,partial agonist
"C[S+](C)[O-] [DMSO, dimethylsulfoxide]",Oral acute LD50,rat,14500 mg/kg
"COc1ccccc1N1CCN(CCN(C(=O)C2CCCCC2)c2ccccn2)CC1 [WAY 100635, reference compound]",Reduction in the attenuation of total AIMs score by PG01037,"[1]; WAY 100635 1 mg/kg 10 min before PG01037 3 mg/kg, L-dopa 8 mg/kg i.p.",no reduction
"O=C(NC/C=C/CN1CCN(c2cccc(Cl)c2Cl)CC1)c1ccc(-c2ccccn2)cc1 [PG01037, (E)-N-(4-(4-(2,3-dichlorophenyl)piperazin-1-yl)but-2-enyl)-4-(pyridin-2-yl)benzamide]","Intrinsic activity at D3 receptors, mitogenic assay",D3 dopamine receptor,antagonist
same,"Intrinsic activity at D3 receptors, adenylyl cyclase inhibition",D3 dopamine receptors,antagonist
